Data reported in ChEMBL document CHEMBL1250488, “Structural and functional basis of resistance to neuraminidase inhibitors of influenza B viruses” (J Med Chem, 2010).
pIC50, pKi: −log10 of the molar value.

Legend:
[1] = Inhibition of Influenza B virus (B/Perth/211/2001) recombinant neuraminidase E197 mutant expressed in Sf21 insect cells after 60 mins by MUNANA based assay
Outline: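 The enzyme source was virus grown in cell culture and solubilized in 1% CHAPS (final), then titrated to give similar fluorescence. Inhibitor (serial log10 dilutions in water, 0.01–10000 nM; one inhibitor 0.01–10000 μM) was added together with 100 μM MUNANA, with no preincubation. Fluorescence was read every minute for 60 min without stop solution. […] Duplicates.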

[2] = Inhibition of Influenza B virus (B/Perth/211/2001) recombinant neuraminidase E197 mutant expressed in Sf21 insect cells preincubated for 30 mins measured after 60 mins by MUNANA based assay
Outline: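 Virus detergent extract (1% CHAPS final, titrated to similar fluorescence) was preincubated for 30 min with inhibitor (serial log10 dilutions in water, 0.01–10000 nM; one inhibitor 0.01–10000 μM). 100 μM MUNANA was then added and fluorescence read every minute for 60 min without stop solution. […] Duplicates.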

Question: With O=C(O)C1(F)O[C@H]([C@H](O)[C@H](O)CO)[C@H](O)[C@@H](O)C1F (some centres not stated) as the compound, how does the pIC50 [1] read?
Answer: 4.71

Question: With CCOC(=O)C1=C[C@@H](OC(CC)CC)[C@H](NC(C)=O)[C@@H](N)C1 [OSELTAMIVIR] as the compound, how does the pIC50 [1] read?
Answer: 6.18

Question: What about the pKi [1] of the same compound?
Answer: 7.08

Question: With CCC(CC)[C@H](NC(C)=O)[C@@H]1[C@H](O)[C@@H](C(=O)O)C[C@H]1NC(=N)N [PERAMIVIR ANHYDROUS] as the compound, how does the pIC50 [1] read?
Answer: 7.12

Question: And the pKi [1]?
Answer: 8.08

Question: What about the pIC50 [2] of the same compound?
Answer: 7.38

Question: What about the pKi [2] of the same compound?
Answer: 8.09
